Measurements published in ChEMBL document CHEMBL4373711, “Development of 3,5-Dinitrophenyl-Containing 1,2,4-Triazoles and Their Trifluoromethyl Analogues as Highly Efficient Antitubercular Agents Inhibiting Decaprenylphosphoryl-β-d-ribofuranose 2'-Oxidase” (J Med Chem, 2019).
Values after ≈ are worked out from the molar mass of the structure shown. Active and inactive are the calls of the source. The rule behind the calls is not given here.

What was measured:
Mycobacterium kansasii [1] = assay: Antimycobacterial activity against Mycobacterium kansasii CNCTC My 235/80 after 7 days; assay type: functional; settings: CNCTC My 235/80, 168 h
Summary of the method: (§1)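 Microdilution in Šula's semisynthetic medium; compounds in DMSO at 32–0.03 µM. Inoculum from 1.0 McFarland suspension diluted 10-4. […] Isoniazid and rifampicin as reference drugs.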

Pichia kudriavzevii = assay: Antifungal activity against Candida krusei ATCC 6258 CCM8271 at highest concentration measured after 24 to 48 hrs by alamar blue dye based broth microdilution assay; assay type: functional, organism-based
Klebsiella pneumoniae = assay: Antibacterial activity against Klebsiella pneumoniae at highest concentration measured after 24 to 48 hrs by alamar blue dye based broth microdilution assay; assay type: functional, organism-based
[2] = Cytotoxicity against human A431 cells assessed as cell viability at 30 uM after 48 hrs by CellTiter 96 aqueous one solution assay relative to control; assay type: cell-based, A-431; settings: read-out: Activity
Summary of the method: (§2)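 HepG2 (DMEM, 10% FBS, 1 mM pyruvate) or A431 (DMEM, 10% FBS) seeded 10,000 cells/well, 24 h at 37 °C, 5% CO2, then 30 µM compound for 48 h. MTS reagent 60 min, absorbance 490 nm, background subtracted; 0.1% DMSO vehicle = 100%, 10% SDS = 0% viability.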

Mycobacterium avium [3] = assay: Antimycobacterial activity against Mycobacterium avium CNCTC My 330/88 after 14 days; assay type: functional; settings: CNCTC My 330/88, 336 h
Summary of the method: (§3)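 M. avium was tested by microdilution in Šula's semisynthetic medium, with compounds dissolved in DMSO and serially diluted from 1000 down to 1. Inoculum was a 1.0 McFarland suspension diluted 10-5. Plates were incubated at 37 °C and read at 14 and 21 days. […] Isoniazid and rifampicin served as standards.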

[4] = system: Mycobacterium tuberculosis; assay: Antimycobacterial activity against Mycobacterium tuberculosis H37Rv CNCTC My 331/88 after 14 days; assay type: functional; settings: H37Rv CNCTC My 331/88, 336 h
Summary of the method: (§4)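 M. tuberculosis strains (H37Rv and clinical MDR/XDR isolates) tested by microdilution in Šula's semisynthetic medium. Compounds were dissolved in DMSO and tested at 32 to 0.03 µM in twofold steps. Inoculum was a 1.0 McFarland suspension diluted 10-3. Plates were incubated at 37 °C and read at 14 and 21 days.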

[5] = system: Mycobacterium tuberculosis; assay: Antimycobacterial activity against XDR Mycobacterium tuberculosis Praha 131 after 14 days; assay type: functional; settings: Praha 131, 336 h; summary of the method: as §4
[6] = system: Staphylococcus epidermidis; assay: Antibacterial activity against Staphylococcus epidermidis at highest concentration measured after 24 to 48 hrs by alamar blue dye based broth microdilution assay; assay type: functional, organism-based
Aspergillus flavus = assay: Antifungal activity against Aspergillus flavus CCM 8363 at highest concentration measured after 24 to 48 hrs by alamar blue dye based broth microdilution assay; assay type: functional, organism-based
A-431 = assay: Cytotoxicity against human A431 cells assessed as reduction in cell viability after 48 hrs by CellTiter 96 aqueous one solution assay; assay type: cell-based; settings: A-431, 48 h
Mycobacterium kansasii [7] = assay: Antimycobacterial activity against Mycobacterium kansasii 6509/96 after 7 days; assay type: functional; settings: 6509/96, 168 h; summary of the method: as §1
Aspergillus fumigatus = assay: Antifungal activity against Aspergillus fumigatus ATCC 204305 at highest concentration measured after 24 to 48 hrs by alamar blue dye based broth microdilution assay; assay type: functional, organism-based
Pseudomonas aeruginosa = assay: Antibacterial activity against Pseudomonas aeruginosa ATCC 27853 CCM 3955 at highest concentration measured after 24 to 48 hrs by alamar blue dye based broth microdilution assay; assay type: functional, organism-based
Candida albicans = assay: Antifungal activity against Candida albicans ATCC 24433 CCM 8320 at highest concentration measured after 24 to 48 hrs by alamar blue dye based broth microdilution assay; assay type: functional, organism-based
Staphylococcus aureus [8] = assay: Antibacterial activity against methicillin-resistant Staphylococcus aureus subsp. aureus ATCC 43300 CCM 4750 at highest concentration measured after 24 to 48 hrs by alamar blue dye based broth microdilution assay; assay type: functional, organism-based
Mycobacterium kansasii [9] = assay: Antimycobacterial activity against Mycobacterium kansasii CNCTC My 235/80 after 21 days; assay type: functional; settings: CNCTC My 235/80, 504 h; summary of the method: as §1
Lichtheimia corymbifera = assay: Antifungal activity against Lichtheimia corymbifera CCM 8077 at highest concentration measured after 24 to 48 hrs by alamar blue dye based broth microdilution assay; assay type: functional, organism-based
[10] = system: Mycobacterium tuberculosis; assay: Antimycobacterial activity against Mycobacterium tuberculosis H37Rv CNCTC My 331/88 after 21 days; assay type: functional; settings: H37Rv CNCTC My 331/88, 504 h; summary of the method: as §4
Serratia marcescens = assay: Antibacterial activity against Serratia marcescens at highest concentration measured after 24 to 48 hrs by alamar blue dye based broth microdilution assay; assay type: functional, organism-based
Mycobacterium kansasii [11] = assay: Antimycobacterial activity against Mycobacterium kansasii CNCTC My 235/80 after 14 days; assay type: functional; settings: CNCTC My 235/80, 336 h; summary of the method: as §1
[12] = system: Trichophyton interdigitale; assay: Antifungal activity against Trichophyton interdigitale ATCC 9533 CCM 8377 at highest concentration measured after 72 to 120 hrs by alamar blue dye based broth microdilution assay; assay type: functional
[13] = system: Mycobacterium tuberculosis; assay: Antimycobacterial activity against XDR Mycobacterium tuberculosis Praha 131 after 21 days; assay type: functional; settings: Praha 131, 504 h; summary of the method: as §4
Mycobacterium kansasii [14] = assay: Antimycobacterial activity against Mycobacterium kansasii 6509/96 after 21 days; assay type: functional; settings: 6509/96, 504 h; summary of the method: as §1
Escherichia coli = assay: Antibacterial activity against Escherichia coli ATCC 25922 CCM 3954 at highest concentration measured after 24 to 48 hrs by alamar blue dye based broth microdilution assay; assay type: functional, organism-based
Candida parapsilosis = assay: Antifungal activity against Candida parapsilosis ATCC 22019 CCM 8260 at highest concentration measured after 24 to 48 hrs by alamar blue dye based broth microdilution assay; assay type: functional, organism-based
Enterococcus faecalis = assay: Antibacterial activity against Enterococcus faecalis ATCC 29212 CCM 4224 at highest concentration measured after 24 to 48 hrs by alamar blue dye based broth microdilution assay; assay type: functional, organism-based
Staphylococcus aureus [15] = assay: Antibacterial activity against Staphylococcus aureus subsp. aureus ATCC 29213 CCM 4223 at highest concentration measured after 24 to 48 hrs by alamar blue dye based broth microdilution assay; assay type: functional, organism-based
Mycobacterium kansasii [16] = assay: Antimycobacterial activity against Mycobacterium kansasii 6509/96 after 14 days; assay type: functional; settings: 6509/96, 336 h; summary of the method: as §1
[17] = Cytotoxicity against human HepG2 cells assessed as cell viability at 30 uM after 48 hrs by CellTiter 96 aqueous one solution assay relative to control; assay type: cell-based; settings: read-out: Activity; summary of the method: as §2
Mycobacterium avium [18] = assay: Antimycobacterial activity against Mycobacterium avium CNCTC My 330/88 after 21 days; assay type: functional; settings: CNCTC My 330/88, 504 h; summary of the method: as §3
HepG2 = assay: Cytotoxicity against human HepG2 cells assessed as reduction in cell viability after 48 hrs by CellTiter 96 aqueous one solution assay; assay type: cell-based; settings: HepG2, 48 h
Candida tropicalis = assay: Antifungal activity against Candida tropicalis ATCC 750 CCM 8264 at highest concentration measured after 24 to 48 hrs by alamar blue dye based broth microdilution assay; assay type: functional, organism-based
[19] = Genotoxicity in Salmonella typhimurium TA98 at 30 uM in presence of rat liver S9 fraction by Ames test; assay type: toxicity, subcellular; settings: salmonella enterica subsp. enterica serovar typhimurium, s9, 30 µM
Summary of the method: (§5)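 Microplate fluctuation Ames reverse-mutation test following kit instructions; TA98 detects frameshift and TA100 base-exchange mutations. Compound at 30 µM final with Aroclor-1254-induced rat liver S9 plus cofactors.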

[20] = Genotoxicity in Salmonella typhimurium TA100 at 30 uM in presence of rat liver S9 fraction by Ames test; assay type: toxicity, subcellular; settings: salmonella enterica subsp. enterica serovar typhimurium, s9, 30 µM; summary of the method: as §5

SMILES | MIC99 (Mycobacterium kansasii [1]) [µM] | Activity (Pichia kudriavzevii) | Activity (Klebsiella pneumoniae) | viability at 48 h, 30 µM [2] [%] | MIC99 (Mycobacterium avium [3]) [µM] | MIC99 [4] [µM] | MIC99 [5] [µM] | Activity [6] | Activity (Aspergillus flavus) | IC50 (A-431) [µM] | MIC99 (Mycobacterium kansasii [7]) [µM] | Activity (Aspergillus fumigatus) | Activity (Pseudomonas aeruginosa) | Activity (Candida albicans) | Activity (Staphylococcus aureus [8]) | MIC99 (Mycobacterium kansasii [9]) [µM] | Activity (Lichtheimia corymbifera) | MIC99 [10] [µM] | Activity (Serratia marcescens) | MIC99 (Mycobacterium kansasii [11]) [µM] | further results
O=[N+]([O-])c1cc(-c2nnc(SCc3ccc(Br)cc3)n2Cc2ccccc2)cc([N+](=O)[O-])c1 | 0.125 (≈ 0.0658 µg/mL) | inactive | inactive | 110 | 62 (≈ 32.6 µg/mL) | 0.125 (≈ 0.0658 µg/mL) | 0.125 (≈ 0.0658 µg/mL) | inactive | inactive | > 30 | 0.125 (≈ 0.0658 µg/mL) | inactive | inactive | inactive | inactive | 0.25 (≈ 0.132 µg/mL) | inactive | 0.25 (≈ 0.132 µg/mL) | inactive | 0.25 (≈ 0.132 µg/mL) | Activity [12]: inactive; MIC99 [13]: 0.25 µM (≈ 0.132 µg/mL); MIC99 (Mycobacterium kansasii [14]): 0.25 µM (≈ 0.132 µg/mL); Activity (Escherichia coli): inactive; Activity (Candida parapsilosis): inactive; Activity (Enterococcus faecalis): inactive; Activity (Staphylococcus aureus [15]): inactive; MIC99 (Mycobacterium kansasii [16]): 0.125 µM (≈ 0.0658 µg/mL); viability at 48 h, 30 µM [17]: 104%; MIC99 (Mycobacterium avium [18]): 62 µM (≈ 32.6 µg/mL); IC50 (HepG2): > 30 µM; Activity (Candida tropicalis): inactive
CCCSc1nnc(-c2cc([N+](=O)[O-])cc([N+](=O)[O-])c2)n1Cc1ccccc1 | 0.125 (≈ 0.0499 µg/mL) | inactive | inactive | 123 | 250 (≈ 99.9 µg/mL) | 0.06 (≈ 0.024 µg/mL) | 0.125 (≈ 0.0499 µg/mL) | inactive | inactive | > 30 | 0.25 (≈ 0.0999 µg/mL) | inactive | inactive | inactive | inactive | 0.25 (≈ 0.0999 µg/mL) | inactive | 0.125 (≈ 0.0499 µg/mL) | inactive | 0.25 (≈ 0.0999 µg/mL) | Activity [12]: inactive; MIC99 [13]: 0.125 µM (≈ 0.0499 µg/mL); MIC99 (Mycobacterium kansasii [14]): 0.5 µM (≈ 0.2 µg/mL); Activity (Escherichia coli): inactive; Activity (Candida parapsilosis): inactive; Activity (Enterococcus faecalis): inactive; Activity (Staphylococcus aureus [15]): inactive; MIC99 (Mycobacterium kansasii [16]): 0.25 µM (≈ 0.0999 µg/mL); viability at 48 h, 30 µM [17]: 90%; MIC99 (Mycobacterium avium [18]): 250 µM (≈ 99.9 µg/mL); IC50 (HepG2): > 30 µM; Activity (Candida tropicalis): inactive
Nc1ccc2cc3ccccc3cc2c1 [2-AMINOANTHRACENE] |  |  |  |  |  |  |  |  |  |  |  |  |  |  |  |  |  |  |  |  | Activity [19]: Toxic; Activity [20]: Toxic
O=[N+]([O-])c1cc(CSc2nnc(-c3ccc(Br)cc3)n2Cc2ccccc2)cc([N+](=O)[O-])c1 | 1 (≈ 0.526 µg/mL) | inactive | inactive | 93 | 250 (≈ 132 µg/mL) | 2 (≈ 1.05 µg/mL) | 4 (≈ 2.11 µg/mL) | inactive | inactive | > 30 | 2 (≈ 1.05 µg/mL) | inactive | inactive | inactive | inactive | 4 (≈ 2.11 µg/mL) | inactive | 4 (≈ 2.11 µg/mL) | inactive | 2 (≈ 1.05 µg/mL) | Activity [12]: inactive; MIC99 [13]: 4 µM (≈ 2.11 µg/mL); MIC99 (Mycobacterium kansasii [14]): 4 µM (≈ 2.11 µg/mL); Activity (Escherichia coli): inactive; Activity (Candida parapsilosis): inactive; Activity (Enterococcus faecalis): inactive; Activity (Staphylococcus aureus [15]): inactive; MIC99 (Mycobacterium kansasii [16]): 4 µM (≈ 2.11 µg/mL); viability at 48 h, 30 µM [17]: 173%; MIC99 (Mycobacterium avium [18]): 250 µM (≈ 132 µg/mL); IC50 (HepG2): > 30 µM; Activity (Candida tropicalis): inactive
